Sampled rows, rich in hits. Any-hit rate of the full collection: about 1.3%.
TDP2 inh – blocks human TDP2 phosphodiesterase activity; O95551; recombinant TDP2, T5PNP hydrolysis, p-nitrophenol absorbance 415 nm; inhibition, % at 12.8 µM; 370,000 tested, 0.34% active; AID 720702;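 active = inhibition above the mean of all tested compounds plus 3 SD, set per campaign, cut at about 25% in these data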;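 note: 0% = DMSO with enzyme and 100% = buffer with substrate but no TDP2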
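Incubation: 2 h at 37 °C; Test system: recombinant human TDP2; Quantity: enzyme 120 nM; Read-out basis: percent inhibition; Medium: 50 mM Tris-HCl pH 7.5 with Mg2+, KCl, DTT, BSA; Repeats: single replicate; Compound: 12.8 µM single point, 1% DMSO; Signal: epi absorbance; Reagent: 5 mM T5PNP chromogenic substrate; Benchmarks: no-enzyme high, DMSO-plus-enzyme low.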
LEDGF integ inh – blocks HIV-1 LEDGF/p75-dependent DNA integration; inhibition, % at 3.7 µM; 370,000 tested, 0.64% active; TR-FRET IN-LEDGF/p75 DNA integration, Eu/Cy5; AID 743269;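 active = inhibition above the screen-wide mean plus 3 SD, cut at about 13% in these data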;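 note: signal is the Cy5 over europium emission ratio at 671 and 618 nm; 0% = plate median of compound wells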
Casp6 inh – inhibitors of human caspase-6; purified caspase-6, Z-VEID-R110 cleavage fluorescence; inhibition, % at 12.5 µM; 350,000 tested, 0.53% active;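 active = mean inhibition across replicates at least about 35%, with every replicate also reaching that limit, limit read from the data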;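 note: 0% = median of neutral control wells and 100% = no fluorescence left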
Target sequence (P55212 24-179 limits assumed): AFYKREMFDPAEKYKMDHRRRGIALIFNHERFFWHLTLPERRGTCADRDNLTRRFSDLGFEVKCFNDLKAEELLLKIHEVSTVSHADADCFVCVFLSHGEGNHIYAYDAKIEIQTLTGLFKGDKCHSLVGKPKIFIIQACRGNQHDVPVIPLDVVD
Target sequence (P55212 194-293 limits assumed): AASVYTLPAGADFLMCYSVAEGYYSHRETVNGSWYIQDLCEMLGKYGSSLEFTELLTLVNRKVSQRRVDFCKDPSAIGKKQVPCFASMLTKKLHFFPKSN
ARFGAP1 inhibitor – rat ARFGAP1 inhibition; Arfgap1-stimulated ARF1 GTP hydrolysis, GDP FP detection; AID 651572; inhibition, % at 16.5 µM; 360,000 tested, 0.26% active; Q62848;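 active = inhibition above a per-plate limit, mean inhibition of low control wells plus 3 SD, cut at about 25% in these data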;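 note: 0% = DMSO wells with enzyme and 100% = wells lacking Arfgap1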
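Assay system: Rat Arfgap1 GAP domain (His6, aa 1-136), purified enzyme | Buffer or medium: HEPES 25 mM pH 7.5, NaCl 150 mM, MgCl2, DTT | Schedule: GTP hydrolysis reaction 2 h at 25 °C | Signal: FP of antibody-bound GDP Alexa 633 tracer, ex 620/em 688 nm | Measure: Percent inhibition of Arfgap1-stimulated GTP hydrolysis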
ASAP1 GAP inh – inhibitors of human ASAP1 ArfGAP activity; 360,000 tested, 0.19% active; ASAP1-stimulated ARF1 GTP hydrolysis, GDP FP detection; inhibition, % at 16.5 µM; in the data active = inhibition above about 25%;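 note: 0% = vehicle with enzyme and substrate and 100% = no enzyme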
ARFGAP1 confirm – rat ARFGAP1 inhibition, confirmed. ARFGAP1-stimulated ARF1 GTP hydrolysis, GDP tracer FP. 890 tested, 30% active. shares compounds with ARFGAP1 inhibitor. inhibition, % at 16.5 µM;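 active = average inhibition over triplicates above the hit cutoff set in the earlier primary screen, cut at about 25% in these data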;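 note: 0% = Arfgap1 plus ARF1-GTP with DMSO and 100% = wells lacking Arfgap1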
Target sequence (Q62848 whole entry, looked up): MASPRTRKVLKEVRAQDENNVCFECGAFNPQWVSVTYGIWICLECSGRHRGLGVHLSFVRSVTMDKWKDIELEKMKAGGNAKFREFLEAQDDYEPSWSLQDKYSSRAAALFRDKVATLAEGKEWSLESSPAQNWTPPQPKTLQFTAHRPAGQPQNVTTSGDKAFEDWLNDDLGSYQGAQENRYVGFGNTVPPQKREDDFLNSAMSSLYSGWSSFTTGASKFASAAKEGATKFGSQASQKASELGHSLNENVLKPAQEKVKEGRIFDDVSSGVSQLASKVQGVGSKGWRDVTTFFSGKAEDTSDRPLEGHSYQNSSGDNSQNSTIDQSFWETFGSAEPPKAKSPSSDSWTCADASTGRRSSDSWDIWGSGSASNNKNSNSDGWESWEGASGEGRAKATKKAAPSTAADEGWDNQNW
Starred values were filed as active, the others as inactive.

Cc1onc(-c2ccccc2)c1-c1ccnn1C(=O)NC(C)C was read as TDP2 inh -1, LEDGF integ inh -3, Casp6 inh 0, ARFGAP1 inhibitor 2 and ASAP1 GAP inh 11.
Screening CCOc1ccc(CCNC(=O)CN2C(=O)NC3(CCCCC3C)C2=O)cc1OCC (stereo unspecified) returned TDP2 inh -4, LEDGF integ inh -5, Casp6 inh -8, ARFGAP1 inhibitor -7 and ASAP1 GAP inh -5.
Screening Cc1ccc(S(=O)(=O)Nc2ccccc2C(O)c2ccccc2)cc1 (stereo unspecified) returned TDP2 inh -1, LEDGF integ inh 7, Casp6 inh 0, ARFGAP1 inhibitor 26*, ASAP1 GAP inh -7 and ARFGAP1 confirm -5.
`C[C@@H]1COC(=O)[C@H](CC(=O)OC(C)(C)C)C/C=C\C[C@@H](CC(=O)N(CCO)Cc2ccccc2)C(=O)N1` gave TDP2 inh -12, LEDGF integ inh 1, Casp6 inh 1, ARFGAP1 inhibitor 6 and ASAP1 GAP inh 1.
For Cc1cc(C)c2c(CN3CCCC3)cc(=O)oc2c1 the results were TDP2 inh -6, LEDGF integ inh -3, Casp6 inh 1, ARFGAP1 inhibitor 10 and ASAP1 GAP inh -7.
`O=C(NCc1csc(-c2cccs2)n1)Nc1cccc(Cl)c1` gave TDP2 inh -12, LEDGF integ inh -3, Casp6 inh -1, ARFGAP1 inhibitor 26*, ASAP1 GAP inh 2 and ARFGAP1 confirm 6.
`COC(=O)c1c(NC(=O)C2CC=CCC2C(=O)O)sc(C(N)=O)c1C` (stereo unspecified) gave TDP2 inh -2, LEDGF integ inh 0, ARFGAP1 inhibitor 25*, ASAP1 GAP inh 2 and ARFGAP1 confirm 4.
For CC1(C)Oc2cc3oc(C(=O)O)cc(=O)c3cc2-c2ccccc21 the results were TDP2 inh -11, LEDGF integ inh 7, Casp6 inh 1, ARFGAP1 inhibitor 11 and ASAP1 GAP inh -6.
COc1cccc(/C=C/c2nc3c(cnn3-c3ccccc3)c(=O)[nH]2)c1 was read as TDP2 inh -8, LEDGF integ inh 5, Casp6 inh 2, ARFGAP1 inhibitor 28*, ASAP1 GAP inh 17 and ARFGAP1 confirm 5.
CCN1CCN(C(=O)Cn2ncc3c([nH]c4ccc(C)cc43)c2=O)CC1 was read as TDP2 inh -7, LEDGF integ inh -4, Casp6 inh -2, ARFGAP1 inhibitor 25*, ASAP1 GAP inh 2 and ARFGAP1 confirm 29*.
CNC(C)C(=O)NC(C(=O)NC(C(=O)Nc1cccc2ccccc12)C(C)C)C(C)C (stereo unspecified) was read as TDP2 inh 14, LEDGF integ inh -5, Casp6 inh 0, ARFGAP1 inhibitor -11 and ASAP1 GAP inh 2.
Screening Cc1nc2ccc(NC(=O)C3CCN(S(=O)(=O)c4cccs4)CC3)cc2s1 returned TDP2 inh -4, LEDGF integ inh 2, ARFGAP1 inhibitor 25*, ASAP1 GAP inh 9 and ARFGAP1 confirm 3.
Screening Cc1ccc(C)c(Oc2cc(NC(=O)CCCn3nc(C)c([N+](=O)[O-])c3C)cc([N+](=O)[O-])c2)c1 returned TDP2 inh -9, LEDGF integ inh -2, Casp6 inh 0, ARFGAP1 inhibitor 26*, ASAP1 GAP inh 6 and ARFGAP1 confirm 1.
Screening CCC1CCC2(CC1)NC(=O)N(CC(=O)Nc1cccc(S(=O)(=O)N(C)c3ccccc3)c1)C2=O (stereo unspecified) returned TDP2 inh -2, LEDGF integ inh 5, Casp6 inh 2, ARFGAP1 inhibitor 41*, ASAP1 GAP inh 6 and ARFGAP1 confirm -1.
C[C@@H]1CN([C@@H](C)CO)S(=O)(=O)c2ccc(C#CC3(O)CCCC3)cc2O[C@@H]1CN(C)C(=O)Nc1cccc(F)c1 was read as Casp6 inh -2.
Screening Nc1cccc(-c2nc3cc(S(=O)(=O)c4ccc5oc(-c6cccc(N)c6)nc5c4)ccc3o2)c1 returned TDP2 inh 2, LEDGF integ inh 2, ARFGAP1 inhibitor 26*, ASAP1 GAP inh 4 and ARFGAP1 confirm 21.
`COc1ccc(C(=O)Oc2ccc(C(=S)N3CCOCC3)cc2)cc1` gave TDP2 inh -18, LEDGF integ inh -3, Casp6 inh 1, ARFGAP1 inhibitor 0 and ASAP1 GAP inh 5.
`Cc1ccccc1OCC(=O)N(Cc1cccs1)C1CCS(=O)(=O)C1` (stereo unspecified) gave TDP2 inh 14, LEDGF integ inh -3, ARFGAP1 inhibitor 25*, ASAP1 GAP inh 10 and ARFGAP1 confirm -1.
For O=C(COC(=O)c1ccc(O)cc1)Nc1cc(S(=O)(=O)N2CCCCCC2)ccc1Cl the results were TDP2 inh -4, LEDGF integ inh 3, Casp6 inh 4, ARFGAP1 inhibitor 26*, ASAP1 GAP inh -3 and ARFGAP1 confirm 1.
For CCOC(=O)c1sc(N/N=C/c2ccccc2)nc1C the results were TDP2 inh -11, LEDGF integ inh 2, ARFGAP1 inhibitor -2 and ASAP1 GAP inh 13.
For CC(=O)Nc1ccc(S(=O)(=O)NC2CC(=O)N(c3cccc(F)c3)C2)cc1 (stereo unspecified) the results were TDP2 inh -6, LEDGF integ inh -2, Casp6 inh -2, ARFGAP1 inhibitor 2 and ASAP1 GAP inh -1.
For CCOC(=O)N(C)c1c(CC)nc2c(OCc3ccc(OC(F)F)cc3)cccn12 the results were TDP2 inh 1, LEDGF integ inh 0, ARFGAP1 inhibitor -6 and ASAP1 GAP inh -2.
`COc1cccc(C(=O)NNC2OC(CO)C(O)C2O)c1` (stereo unspecified) gave TDP2 inh -9, LEDGF integ inh -5, Casp6 inh -8, ARFGAP1 inhibitor 42*, ASAP1 GAP inh -8 and ARFGAP1 confirm 8.
Cc1n[nH]c(=S)n1/N=C/c1ccc(-c2ccccc2[N+](=O)[O-])o1 was read as TDP2 inh 1, LEDGF integ inh -1, ARFGAP1 inhibitor 4 and ASAP1 GAP inh -2.
C[C@@H]1CN([C@H](C)CO)C(=O)c2cc(NC(=O)Cn3cnnn3)ccc2O[C@H]1CN(C)S(=O)(=O)c1cn(C)cn1 was read as Casp6 inh 2.
`S=C(NCc1cccnc1)Nc1cc(Cl)cc(Cl)c1` gave TDP2 inh -18, LEDGF integ inh -2, Casp6 inh 3, ARFGAP1 inhibitor 25*, ASAP1 GAP inh 1 and ARFGAP1 confirm 1.
CCOC(=O)C1CCN(C(=O)c2ccc(OC)cc2OC)CC1 was read as TDP2 inh -7, LEDGF integ inh -2, ARFGAP1 inhibitor 29*, ASAP1 GAP inh 9 and ARFGAP1 confirm 2.
For Cc1ccc(S(=O)(=O)N2[C@@H](c3ccc(C(C)(C)C)cc3)C(C(=O)O)=CC[C@H]2c2ccc(Cl)cc2)cc1 the results were TDP2 inh -11, LEDGF integ inh -2, Casp6 inh 26, ARFGAP1 inhibitor -26 and ASAP1 GAP inh 3.

Assay outcomes: PubChem BioAssay, several laboratories
